Reference: ChEMBL document CHEMBL5046317, “Diminishing GSH-Adduct Formation of Tricyclic Diazepine-based Mutant IDH1 Inhibitors” (ACS Med Chem Lett, 2022)
≈ marks a conversion by molar mass, not a printed value.

What was measured:
MOG-G-UVW = assay: Antiproliferative activity against human MOG-G-UVW cells assessed as inhibition of cell proliferation incubated for 72 hrs by cell titer-Glo assay; type: functional, cell-based
[1] = Metabolic stability in human liver microsomes assessed as intrinsic clearance; type: ADME, Microsome; settings: read-out: CLH
[2] = target: Isocitrate dehydrogenase [NADP] cytoplasmic (Homo sapiens, UniProt O75874, R132H); assay: Inhibition of IDH1 R132H mutant (unknown origin) assessed as reduction in NADPH consumption using alpha-KG as substrate incubated for 60 mins by Kinase-GLO reagent based assay
Chain of Isocitrate dehydrogenase [NADP] cytoplasmic (Homo sapiens, UniProt O75874, R132H) (O75874 2-414 R132H limits assumed): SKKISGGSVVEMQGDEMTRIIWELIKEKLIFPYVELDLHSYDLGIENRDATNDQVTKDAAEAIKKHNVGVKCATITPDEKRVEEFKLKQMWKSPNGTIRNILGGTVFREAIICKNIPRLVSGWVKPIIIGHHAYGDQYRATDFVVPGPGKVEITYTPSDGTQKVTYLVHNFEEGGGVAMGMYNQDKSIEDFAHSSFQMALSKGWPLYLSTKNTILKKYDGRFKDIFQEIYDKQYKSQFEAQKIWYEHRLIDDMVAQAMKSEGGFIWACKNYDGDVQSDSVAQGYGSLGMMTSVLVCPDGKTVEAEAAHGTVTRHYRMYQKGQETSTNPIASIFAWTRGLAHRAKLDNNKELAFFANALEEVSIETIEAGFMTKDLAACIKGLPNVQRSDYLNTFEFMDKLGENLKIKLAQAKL

P-gp (ABCB1) = P-gp (ABCB1) (Homo sapiens, UniProt P08183); assay: Substrate activity at P-gp (unknown origin) transfected in LLC-PK1 cells expressing human MDR1 gene assessed as efflux ratio of permeability across basolateral to apical membrane at 0.1 uM; type: ADME, cell-based
Chain of P-gp (ABCB1) (P08183 whole entry): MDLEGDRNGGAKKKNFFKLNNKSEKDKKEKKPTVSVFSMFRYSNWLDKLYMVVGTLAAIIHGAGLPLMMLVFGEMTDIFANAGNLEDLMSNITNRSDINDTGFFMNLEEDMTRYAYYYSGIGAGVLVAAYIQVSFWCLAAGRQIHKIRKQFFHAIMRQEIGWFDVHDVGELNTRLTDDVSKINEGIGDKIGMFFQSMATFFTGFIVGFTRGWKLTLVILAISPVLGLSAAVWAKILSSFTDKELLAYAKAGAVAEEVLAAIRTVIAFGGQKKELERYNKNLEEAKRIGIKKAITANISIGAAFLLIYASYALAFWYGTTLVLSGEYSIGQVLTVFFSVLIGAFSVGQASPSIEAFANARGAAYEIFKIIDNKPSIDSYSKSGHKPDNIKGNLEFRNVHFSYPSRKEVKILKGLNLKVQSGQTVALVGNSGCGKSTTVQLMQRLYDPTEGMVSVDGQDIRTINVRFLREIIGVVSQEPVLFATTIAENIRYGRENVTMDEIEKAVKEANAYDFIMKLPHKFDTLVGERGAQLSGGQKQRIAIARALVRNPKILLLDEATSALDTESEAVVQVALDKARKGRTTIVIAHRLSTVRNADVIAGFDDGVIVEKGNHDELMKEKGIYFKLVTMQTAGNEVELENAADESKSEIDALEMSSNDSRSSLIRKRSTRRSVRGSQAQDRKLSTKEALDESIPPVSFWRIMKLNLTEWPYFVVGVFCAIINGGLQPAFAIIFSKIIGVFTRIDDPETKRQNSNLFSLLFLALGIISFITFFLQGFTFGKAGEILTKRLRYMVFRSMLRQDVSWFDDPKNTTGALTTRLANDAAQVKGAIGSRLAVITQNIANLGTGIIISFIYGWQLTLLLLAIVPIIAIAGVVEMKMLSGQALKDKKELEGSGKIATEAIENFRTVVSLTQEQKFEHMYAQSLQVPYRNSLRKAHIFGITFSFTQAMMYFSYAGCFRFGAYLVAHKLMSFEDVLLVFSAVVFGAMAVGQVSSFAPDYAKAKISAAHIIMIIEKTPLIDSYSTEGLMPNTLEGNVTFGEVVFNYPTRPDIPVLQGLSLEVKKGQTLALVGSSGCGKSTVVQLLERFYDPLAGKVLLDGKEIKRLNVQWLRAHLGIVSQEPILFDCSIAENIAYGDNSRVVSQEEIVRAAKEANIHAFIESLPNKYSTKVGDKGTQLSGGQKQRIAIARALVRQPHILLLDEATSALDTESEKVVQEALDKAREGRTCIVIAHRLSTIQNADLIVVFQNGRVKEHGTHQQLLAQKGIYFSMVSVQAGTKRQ

[3] = Distribution coefficient, logD of compound at pH 7.4 by HPLC analysis; type: physicochemical; settings: octanol/water
[4] = Half life in rat at 0.5 mg/kg, iv measured up to 24 hrs by LC-MS/MS analysis; type: ADME, organism-based; settings: in vivo
How it was run: (§1)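 Single-dose PK in rat and dog. Rat received 0.5 mg/kg IV and 1 mg/kg PO; dog received 2 mg/kg IV and 10 mg/kg PO. Parameters derived: terminal t1/2, Vd, clearance and oral bioavailability F.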

[5] = Half life in dog at 2 mg/kg, iv measured up to 24 hrs by LC-MS/MS analysis; type: ADME, organism-based, Canis lupus familiaris; settings: in vivo; how it was run: as §1
[6] = Volume of distribution in rat at 0.5 mg/kg, iv measured up to 24 hrs by LC-MS/MS analysis; type: ADME, organism-based; settings: in vivo; how it was run: as §1
[7] = Volume of distribution in dog at 2 mg/kg, iv measured up to 24 hrs by LC-MS/MS analysis; type: ADME, organism-based, Canis lupus familiaris; settings: in vivo; how it was run: as §1
[8] = Clearance in rat at 0.5 mg/kg, iv measured up to 24 hrs by LC-MS/MS analysis; type: ADME, organism-based; settings: in vivo; how it was run: as §1
[9] = Clearance in dog at 2 mg/kg, iv measured up to 24 hrs by LC-MS/MS analysis; type: ADME, organism-based, Canis lupus familiaris; settings: in vivo; how it was run: as §1
[10] = Oral bioavailability in rat 1 mg/kg measured up to 24 hrs by LC-MS/MS analysis; type: ADME, organism-based; settings: in vivo; how it was run: as §1
[11] = Oral bioavailability in dog 10 mg/kg measured up to 24 hrs by LC-MS/MS analysis; type: ADME, organism-based, Canis lupus familiaris; settings: in vivo; how it was run: as §1
[12] = Solubility of the compound at pH 2; type: physicochemical; settings: buffer
[13] = Solubility of the compound at pH 6.5; type: physicochemical; settings: buffer
[14] = Solubility of the compound at pH 7; type: physicochemical; settings: buffer
[15] = Permeability of the compound in pig LLC-PK1 cells expressing MDR1; type: ADME, cell-based, Sus scrofa; settings: read-out: permeability
[16] = Drug metabolism in dog liver microsomes assessed as glutathione-adduct formation measured after 60 mins in presence of NADPH; type: ADME, Canis lupus familiaris, Microsome; settings: 1 h
[17] = target: Isocitrate dehydrogenase [NADP] cytoplasmic (Homo sapiens, UniProt O75874); assay: Inhibition of IDH1 (unknown origin)
Chain of Isocitrate dehydrogenase [NADP] cytoplasmic (Homo sapiens, UniProt O75874) (O75874 whole entry): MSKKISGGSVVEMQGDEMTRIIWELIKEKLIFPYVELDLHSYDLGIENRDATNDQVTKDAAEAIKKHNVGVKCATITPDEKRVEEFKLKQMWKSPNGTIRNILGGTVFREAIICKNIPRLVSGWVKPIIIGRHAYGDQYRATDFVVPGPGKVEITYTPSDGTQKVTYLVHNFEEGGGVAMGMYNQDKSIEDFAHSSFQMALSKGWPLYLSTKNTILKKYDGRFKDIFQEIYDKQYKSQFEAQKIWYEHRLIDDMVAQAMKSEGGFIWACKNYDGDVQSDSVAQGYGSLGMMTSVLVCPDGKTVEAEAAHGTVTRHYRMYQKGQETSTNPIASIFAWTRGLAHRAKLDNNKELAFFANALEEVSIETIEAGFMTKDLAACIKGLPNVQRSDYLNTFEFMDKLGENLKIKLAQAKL

[18] = target: T1, Nuclear receptor subfamily 1 group I member 2 (Homo sapiens, UniProt O75469); assay: Inhibition of PXR (unknown origin)
T1 sequence (O75469 whole entry): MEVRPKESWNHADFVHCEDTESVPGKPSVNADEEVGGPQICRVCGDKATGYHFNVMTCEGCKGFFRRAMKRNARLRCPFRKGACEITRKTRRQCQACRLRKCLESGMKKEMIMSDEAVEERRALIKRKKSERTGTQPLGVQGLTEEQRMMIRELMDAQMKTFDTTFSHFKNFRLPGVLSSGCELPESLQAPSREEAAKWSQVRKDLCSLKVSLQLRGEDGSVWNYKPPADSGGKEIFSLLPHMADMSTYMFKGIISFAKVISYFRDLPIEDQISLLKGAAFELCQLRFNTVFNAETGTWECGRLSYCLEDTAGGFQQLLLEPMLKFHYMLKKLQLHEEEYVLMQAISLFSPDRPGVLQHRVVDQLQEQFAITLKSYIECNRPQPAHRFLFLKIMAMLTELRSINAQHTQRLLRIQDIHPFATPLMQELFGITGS

Cytochrome P450 3A4 = Cytochrome P450 3A4 (Homo sapiens, UniProt P08684); assay: Inhibition of CYP3A4 (unknown origin); type: ADME
Chain of Cytochrome P450 3A4 (P08684 whole entry): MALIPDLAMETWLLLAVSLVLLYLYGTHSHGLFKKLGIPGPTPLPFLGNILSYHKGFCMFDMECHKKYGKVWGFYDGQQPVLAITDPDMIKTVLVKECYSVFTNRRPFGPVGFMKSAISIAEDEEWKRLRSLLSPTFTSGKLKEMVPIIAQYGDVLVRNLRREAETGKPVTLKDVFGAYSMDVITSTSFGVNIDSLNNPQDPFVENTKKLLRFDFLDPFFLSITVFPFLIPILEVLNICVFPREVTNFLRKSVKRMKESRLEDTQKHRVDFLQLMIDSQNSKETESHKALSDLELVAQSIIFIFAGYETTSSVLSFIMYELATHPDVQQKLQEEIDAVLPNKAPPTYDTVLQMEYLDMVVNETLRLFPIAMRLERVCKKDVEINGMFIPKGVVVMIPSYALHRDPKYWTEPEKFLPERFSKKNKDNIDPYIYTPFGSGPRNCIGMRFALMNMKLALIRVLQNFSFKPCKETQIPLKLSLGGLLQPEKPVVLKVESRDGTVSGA

[19] = target: T2, Isocitrate dehydrogenase [NADP], mitochondrial (Homo sapiens, UniProt P48735); assay: Inhibition of IDH2 (unknown origin)
T2 sequence (P48735 whole entry): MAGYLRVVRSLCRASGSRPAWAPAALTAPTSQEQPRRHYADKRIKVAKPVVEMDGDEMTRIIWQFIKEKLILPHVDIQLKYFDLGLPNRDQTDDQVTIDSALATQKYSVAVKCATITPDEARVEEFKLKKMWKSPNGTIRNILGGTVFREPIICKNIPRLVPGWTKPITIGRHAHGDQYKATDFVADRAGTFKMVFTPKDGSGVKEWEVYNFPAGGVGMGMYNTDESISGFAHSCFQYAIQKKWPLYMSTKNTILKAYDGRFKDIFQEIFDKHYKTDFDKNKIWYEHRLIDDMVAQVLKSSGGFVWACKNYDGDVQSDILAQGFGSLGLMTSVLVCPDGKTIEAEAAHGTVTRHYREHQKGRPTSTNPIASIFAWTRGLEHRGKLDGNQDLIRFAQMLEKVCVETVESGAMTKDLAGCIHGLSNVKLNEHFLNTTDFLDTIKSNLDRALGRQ

[20] = test system: P-gp (Mdr1) (Rattus norvegicus); assay: Substrate activity at rat P-gp transfected in […]-MDR1 expressing Mdr1 gene assessed as efflux ratio of permeability across basolateral to apical membrane at 0.1 uM

## CC(C)O[C@H]1CC[C@H](C(=O)N2Cc3cccnc3Nc3ccc(N4C[C@@H]5C[C@H]4CO5)cc32)CC1
MOG-G-UVW
  IC50: 60.6 nM
[1]
  CLint scaled: 34 mL/min/kg

## Cc1cnc2c(c1)CN(C(=O)[C@H]1CC[C@H](OC(C)C)CC1)c1cc(N3CC4CCC3CO4)ccc1N2 (some centres not stated)
[2]
  IC50: 113 nM
MOG-G-UVW
  IC50: 456 nM
P-gp (ABCB1)
  efflux ratio at 0.1 µM: 2.2

## CC(C)O[C@H]1CC[C@H](C(=O)N2Cc3cc(F)cnc3Nc3ccc(N4C[C@H]5CC[C@@H]4CO5)cc32)OC1
[2]
  IC50: 11 nM
MOG-G-UVW
  IC50: 8.1 nM
P-gp (ABCB1)
  efflux ratio at 0.1 µM: 1.4
[1]
  CLint scaled: 22 mL/min/kg

## CC(C)O[C@H]1CC[C@H](C(=O)N2c3cc(N4C[C@@H]5C[C@H]4CO5)ccc3Nc3ncccc3C2C)CC1 (some centres not stated)
[2]
  IC50: 25.3 nM
MOG-G-UVW
  IC50: 88.6 nM
P-gp (ABCB1)
  efflux ratio at 0.1 µM: 3.4
[1]
  CLint scaled: 143 mL/min/kg

## CC(C)O[C@H]1CC[C@H](C(=O)N2Cc3cncnc3Nc3ccc(N4C[C@@H]5C[C@H]4CO5)cc32)CC1
[2]
  IC50: 197 nM
MOG-G-UVW
  IC50: 810 nM
P-gp (ABCB1)
  efflux ratio at 0.1 µM: 8.1
[1]
  CLint scaled: 177 mL/min/kg

## CC(C)O[C@H]1CC[C@H](C(=O)N2Cc3cc(F)cnc3Nc3ccc(N4CC5CCC4CO5)cc32)CC1 (some centres not stated)
[2]
  IC50: 21.2 nM
MOG-G-UVW
  IC50: 18.2 nM
P-gp (ABCB1)
  efflux ratio at 0.1 µM: 2.9

## CC(C)O[C@H]1CC[C@H](C(=O)N2Cc3cc(S(C)(=O)=O)cnc3Nc3ccc(N4CC5CCC4CO5)cc32)CC1 (some centres not stated)
[2]
  IC50: 11200 nM
MOG-G-UVW
  IC50: > 10000 nM

## CC(C)O[C@H]1CC[C@H](C(=O)N2Cc3cc(F)cnc3Nc3ccc(-c4cnn(C)c4)cc32)OC1
[2]
  IC50: 4.9 nM
MOG-G-UVW
  IC50: 18.3 nM
P-gp (ABCB1)
  efflux ratio at 0.1 µM: 1.2
[1]
  CLint scaled: 51 mL/min/kg

## CC(C)O[C@H]1CC[C@H](C(=O)N2Cc3cccnc3Nc3cc(F)c(C4COCCO4)cc32)OC1 (some centres not stated)
[2]
  IC50: 32.5 nM
MOG-G-UVW
  IC50: 53.6 nM
[3]
  logD: 2.67
P-gp (ABCB1)
  efflux ratio at 0.1 µM: 1.2
[4]
  half-life: 66 min
[5]
  half-life: 360 min
[6]
  Vd: 3.7 L/kg
[7]
  Vd: 5.1 L/kg
[8]
  clearance: 69 mL/min/kg
[9]
  clearance: 26 mL/min/kg
[10]
  bioavailability: 100%
[11]
  bioavailability: 77%
[12]
  solubility: 143 µM (≈ 67.4 µg/mL)
[13]
  solubility: 154 µM (≈ 72.6 µg/mL)
[14]
  solubility: 123 µM (≈ 58 µg/mL)
[15]
  Papp: 38.7 ×10⁻⁶ cm/s
[1]
  CLint scaled: 58 mL/min/kg
[16]
  Activity: 1%

## CC(C)O[C@H]1CC[C@H](C(=O)N2Cc3cccnc3Nc3cnn(CC4CCOCC4)c32)CC1
[2]
  IC50: 1390 nM
MOG-G-UVW
  IC50: 5020 nM

## CC(C)O[C@H]1CC[C@H](C(=O)N2Cc3cc(F)cnc3Nc3ccc(C4COCCO4)cc32)OC1 (some centres not stated)
[2]
  IC50: 24.4 nM
MOG-G-UVW
  IC50: 56.9 nM
P-gp (ABCB1)
  efflux ratio at 0.1 µM: 0.9
[1]
  CLint scaled: 50 mL/min/kg
[16]
  Activity: 12%

## CC(C)O[C@H]1CC[C@H](C(=O)N2Cc3cccnc3Nc3cnc(C4COCCO4)cc32)CC1 (some centres not stated)
[2]
  IC50: 181 nM
MOG-G-UVW
  IC50: 581 nM
P-gp (ABCB1)
  efflux ratio at 0.1 µM: 3.7
[1]
  CLint scaled: 20 mL/min/kg

## CC(C)O[C@H]1CC[C@H](C(=O)N2Cc3cccnc3Nc3ccc(N4CC5(CCCOC5)C4)cc32)CC1
MOG-G-UVW
  IC50: 119 nM

## O=C(C1CCc2ccccc2CC1)N1Cc2cccnc2Nc2ccc(N3CCOCC3)cc21
[2]
  IC50: > 50000 nM
MOG-G-UVW
  IC50: 43 nM
P-gp (ABCB1)
  efflux ratio at 0.1 µM: 1.7
[1]
  CLint scaled: 1500 mL/min/kg
[17]
  IC50: > 5 µM
[18]
  IC50: 3.2 µM
Cytochrome P450 3A4
  IC50: > 5000 nM

## CC(C)O[C@H]1CC[C@H](C(=O)N2Cc3cccnc3Nc3ccc(C4COCCO4)cc32)OC1 (some centres not stated)
MOG-G-UVW
  IC50: 88.5 nM
P-gp (ABCB1)
  efflux ratio at 0.1 µM: 1.1
[1]
  CLint scaled: 34 mL/min/kg
[16]
  Activity: 7%

## CC(C)O[C@H]1CC[C@H](C(=O)N2Cc3cccnc3Nc3ccc(N4C[C@H]5CC[C@@H]4CO5)cc32)OC1
[2]
  IC50: 21.6 nM
MOG-G-UVW
  IC50: 17.8 nM
[1]
  CLint scaled: 21 mL/min/kg
[17]
  IC50: > 50 µM
[19]
  IC50: > 50 µM
[18]
  IC50: 18 µM
Cytochrome P450 3A4
  IC50: 1000 nM

## CC(C)O[C@H]1CC[C@H](C(=O)N2Cc3cccnc3Nc3ccc(N4CCOCC4)cc32)CC1
[2]
  IC50: 34.9 nM
MOG-G-UVW
  IC50: 64.4 nM

## CC(C)O[C@H]1CC[C@H](C(=O)N2Cc3cc(Cl)cnc3Nc3ccc(N4CC5CCC4CO5)cc32)CC1 (some centres not stated)
[2]
  IC50: 28.7 nM
MOG-G-UVW
  IC50: 95.9 nM
[20]
  efflux ratio at 0.1 µM: 4.6

## CC(C)O[C@H]1CC[C@H](C(=O)N2Cc3cccnc3Nc3ccc(N4CC5CCC4CO5)c(F)c32)CC1 (some centres not stated)
MOG-G-UVW
  IC50: 205 nM
P-gp (ABCB1)
  efflux ratio at 0.1 µM: 3.1
[1]
  CLint scaled: 210 mL/min/kg

## CC(C)O[C@H]1CC[C@H](C(=O)N2Cc3nccnc3Nc3ccc(C4CCOCC4)cc32)CC1
[2]
  IC50: 22.4 nM
MOG-G-UVW
  IC50: 146 nM
P-gp (ABCB1)
  efflux ratio at 0.1 µM: 1.4
[1]
  CLint scaled: 92 mL/min/kg

## CC(C)O[C@H]1CC[C@H](C(=O)N2Cc3cccnc3Nc3ccc(N4CC5CCC4CO5)cc32)CC1 (some centres not stated)
[2]
  IC50: 11 nM
MOG-G-UVW
  IC50: 17.2 nM
P-gp (ABCB1)
  efflux ratio at 0.1 µM: 3.6

## O=C(C1CCN(CC(F)(F)F)CC1)N1Cc2cc(F)cnc2Nc2ccc(N3C[C@@H]4C[C@H]3CO4)cc21
[2]
  IC50: 8.7 nM
MOG-G-UVW
  IC50: 42.4 nM
P-gp (ABCB1)
  efflux ratio at 0.1 µM: 2.2
[1]
  CLint scaled: 33 mL/min/kg

## CC(C)O[C@H]1CC[C@H](C(=O)N2Cc3cccnc3Nc3cnc(N4C[C@@H]5C[C@H]4CO5)cc32)CC1
[2]
  IC50: 116 nM
MOG-G-UVW
  IC50: 261 nM
P-gp (ABCB1)
  efflux ratio at 0.1 µM: 6.6
[1]
  CLint scaled: 64 mL/min/kg

## COC1C[C@H]2CC[C@@H](C1)N2c1ccc2c(c1)N(C(=O)C1CCN(CC(F)(F)F)CC1)Cc1cccnc1N2 (some centres not stated)
[2]
  IC50: 15.6 nM
MOG-G-UVW
  IC50: 61 nM

## CC(C)O[C@H]1CC[C@H](C(=O)N2Cc3cccnc3Nc3cc(F)c(N4CC5CCC4CO5)cc32)CC1 (some centres not stated)
MOG-G-UVW
  IC50: 36.2 nM
P-gp (ABCB1)
  efflux ratio at 0.1 µM: 2.5
[1]
  CLint scaled: 124 mL/min/kg
